Measurements reported in PMC9055608 (RSC Advances, 2020).

Columns and labels:
A-549 = test: MTT cell proliferation assay, A-549; type: cell-based, human; conditions: Homo sapiens, A549, 72 h
How it was run: (§1)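 ATCC lines grown in DMEM or RPMI-1640 with 10% heat-inactivated FBS and 1% penicillin/streptomycin at 37 °C, 5% CO2. Log-phase cells seeded at about 4000–5000/well and left to adhere 24 h. Sextuplicate wells, 72 h. MTT for 4 h, then DMSO and absorbance. IC50 taken from dose–response curves.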

A375 = test: MTT cell proliferation assay, A375; type: cell-based, human; conditions: Homo sapiens, A-375, 72 h
How it was run: as §1

HT-29 = test: MTT cell proliferation assay, HT-29; type: cell-based, human; conditions: Homo sapiens, HT-29, 72 h
How it was run: as §1

MDA-MB231 = test: MTT cell proliferation assay, MDA-MB231; type: cell-based, human; conditions: Homo sapiens, MDA-MB-231, 72 h
How it was run: as §1

[1] = tested on: LO2 human normal liver cells; test: MTT assay, cytotoxicity against normal cell line LO2; type: cell-based
How it was run: (§2)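 Cells seeded at about 4000–5000/well and allowed 24 h to adhere. MTT for 4 h, formazan dissolved in DMSO, absorbance read, and inhibition rate per concentration reported.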

SKBR3 = test: MTT cell proliferation assay, SKBR3; type: cell-based, human; conditions: Homo sapiens, SK-BR-3, 72 h
How it was run: as §1

Tissue distribution = type: in vivo, SD rats; conditions: for CL / AUC(0-inf): rat; for CL: tail vein injection of DHDK solution; for AUC(0-inf): iv, 14 mg/kg
How it was run: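 SD rats (12 male, 12 female), fasted 12 h, received an intravenous dose of 14 mg kg−1 test-compound micelles. Six rats were killed at each of 0.25, 1, 4 and 24 h. Heart, liver, spleen, lung and kidney were rinsed in ice-cold saline, weighed, homogenised and stored at −80 °C. Samples were extracted with MTBE using curcumin internal standard. Analysis was by C18 LC-ESI-MS/MS (formic acid/acetonitrile gradient, MRM m/z 294.98→106.67).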

SKOV3 = test: MTT cell proliferation assay, SKOV3; type: cell-based, human; conditions: Homo sapiens, SK-OV-3, 72 h
How it was run: as §1

MCF-7 xenograft tumour = test: Drug efficacy in vivo, MCF-7 breast cancer model; set-up: species or system nude mice
N87 = test: MTT cell proliferation assay, N87; type: cell-based, human; conditions: Homo sapiens, 72 h
How it was run: as §1

MDA-MB453 = test: MTT cell proliferation assay, MDA-MB453; type: cell-based, human; conditions: Homo sapiens, MDA-MB-453, 72 h
How it was run: as §1

[2] = tested on: GES-1 human normal gastric epithelial cells; test: MTT assay, cytotoxicity against normal cell line GES-1; type: cell-based; conditions: for OD value (mean ± SD): GES-1
How it was run: as §2

`O=C(/C=C/CCc1ccc(O)cc1)/C=C/c1ccc(O)cc1` [DHDK, (1E,4E)-1,7-Bis(4-hydroxyphenyl)hepta-1,4-dien-3-one] gave an IC50 (A-549) of 8.01 ± 0.44 µM, an IC50 (A375) of 6.64 ± 0.4 µM and an IC50 (HT-29) of 4.79 ± 0.54 µM. It also gave an IC50 (MDA-MB231) of 4.49 µM, an inhibition at 0.14 µM ([1]; Homo sapiens, read-out: Inhibition rate, LO2, DHDK 0.14 μmol·L^−1) of 1.36% and an inhibition at 0.42 µM ([1]; Homo sapiens, read-out: Inhibition rate, LO2, DHDK 0.42 μmol·L^−1) of 1.51%. It also gave an inhibition at 1.26 µM ([1]; Homo sapiens, read-out: Inhibition rate, LO2, DHDK 1.26 μmol·L^−1) of 1.87%, an inhibition at 3.8 µM ([1]; Homo sapiens, read-out: Inhibition rate, LO2, DHDK 3.8 μmol·L^−1) of 2.08% and an inhibition at 11.3 µM ([1]; Homo sapiens, read-out: Inhibition rate, LO2, DHDK 11.3 μmol·L^−1) of 2.57%. The “OD value (mean ± SD)” value ([1]; LO2, DHDK 0.14 μmol·L^−1) was 0.69 ± 0.013, the “OD value (mean ± SD)” value ([1]; LO2, DHDK 0.42 μmol·L^−1) was 0.68 ± 0.039 and the “OD value (mean ± SD)” value ([1]; LO2, DHDK 1.26 μmol·L^−1) was 0.68 ± 0.022. The “OD value (mean ± SD)” value ([1]; LO2, DHDK 3.8 μmol·L^−1) was 0.68 ± 0.031, the “OD value (mean ± SD)” value ([1]; LO2, DHDK 11.3 μmol·L^−1) was 0.68 ± 0.0066 and the Inhibition rate ([1]; LO2, DHDK 34.0 μmol·L^−1) was 4.17%. The “OD value (mean ± SD)” value ([1]; LO2, DHDK 34.0 μmol·L^−1) was 0.67 ± 0.025, the IC50 (SKBR3) was 1.71 ± 0.1 µM and the CL (Tissue distribution; Heart) was 50.93 ± 26.52 L·kg/h. The CL (Tissue distribution; Kidney) was 244.93 ± 9.95 L·kg/h, the CL (Tissue distribution; Liver) was 5.846 ± 1.02 L·kg/h and the CL (Tissue distribution; Lung) was 8.89 ± 1.97 L·kg/h. The CL (Tissue distribution; Spleen) was 81.66 ± 45.73 L·kg/h, the AUC(0-inf) (Tissue distribution; Sprague-Dawley (SD), kidney) was 57.2 ± 32.3 ng·h/mL and the AUC(0-inf) (Tissue distribution; Sprague-Dawley (SD), lung) was 1630 ± 299 ng·h/mL. For the same molecule, the AUC(0-inf) (Tissue distribution; Sprague-Dawley (SD), spleen) was 207 ± 84.3 ng·h/mL, the AUC(0-inf) (Tissue distribution; both, SD, heart) was 414 ± 364 ng·h/mL and the AUC(0-inf) (Tissue distribution; both, SD, liver) was 2450 ± 425 ng·h/mL. The “order of DHDK concentration in different tissues” value (Tissue distribution; rats, 14 mg kg^−1 tail vein) was “lung > liver > heart > kidney > spleen”, the “order of clearance rates in tissues” value (Tissue distribution; rats, 14 mg kg^−1 tail vein) was “kidney > spleen > heart > lung > liver” and the IC50 (SKOV3) was 9.59 ± 0.44 µM. The “tumour inhibition rate of DHDK high-dose group as share of the cisplatin group” value (MCF-7 xenograft tumour; DHDK 40 mg kg^−1 vs cisplatin 5 mg kg^−1) was 74.6%, the “Tumour weight (mean)” value (MCF-7 xenograft tumour; group B, low-dose, DHDK micelles 10 mg kg^−1 every day for 9 days) was 597.04 ± 38.19 and the “Tumour weight (mean)” value (MCF-7 xenograft tumour; group C, medium-dose, DHDK micelles 20 mg kg^−1 every day for 9 days) was 540.53 ± 63.76. For the same molecule, the “Tumour weight (mean)” value (MCF-7 xenograft tumour; group D, high-dose, DHDK micelles 40 mg kg^−1 every day for 9 days) was 435.13 ± 140.10, the “Inhibition rate (IR) determined as tumour weight” value (from here on “Inhibition rate (IR) determined”) (MCF-7 xenograft tumour; high-dose, DHDK 40 mg kg^−1 every day for 9 days) was 47.85% and the “Inhibition rate (IR) determined” value (MCF-7 xenograft tumour; low-dose, DHDK 10 mg kg^−1 every day for 9 days) was 28.44%. The “Inhibition rate (IR) determined” value (MCF-7 xenograft tumour; medium-dose, DHDK 20 mg kg^−1 every day for 9 days) was 35.22%, the IC50 (N87) was 10.8 ± 0.5 µM and the IC50 (MDA-MB453) was 10.4 ± 0.92 µM. For the same molecule, the “OD value (mean ± SD)” value ([2]; DHDK 0.14 μmol·L^−1) was 0.71 ± 0.0031, the “OD value (mean ± SD)” value ([2]; DHDK 0.42 μmol·L^−1) was 0.71 ± 0.0098 and the “OD value (mean ± SD)” value ([2]; DHDK 1.26 μmol·L^−1) was 0.71 ± 0.0051. The “OD value (mean ± SD)” value ([2]; DHDK 3.8 μmol·L^−1) was 0.70 ± 0.0035, the “OD value (mean ± SD)” value ([2]; DHDK 11.3 μmol·L^−1) was 0.69 ± 0.0097 and the “OD value (mean ± SD)” value ([2]; DHDK 34.0 μmol·L^−1) was 0.68 ± 0.0075. For the same molecule, the inhibition at 0.14 µM ([2]; Homo sapiens, GES1, read-out: Inhibition rate) was 0.17%.
